# Test results: ChEMBL document CHEMBL2346503, “Synthesis and evaluation of novel (18)F-labeled spirocyclic piperidine derivatives as σ1 receptor ligands for positron emission tomography imaging” (J Med Chem, 2013); call rule not given here
# What was measured:
# Blood [1] = assay: Biodistribution in ICR mouse blood at 370 kBq, iv after 60 mins by gamma-counting analysis in presence of haloperidol relative to control; format: ADME, organism-based; conditions: in vivo, 1 h
# Method in brief: (§1)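 Male ICR mice (n = 5) got saline or haloperidol (0.1 mL, 1.0 mg/kg) via tail vein 5 min before 370 kBq tracer iv. Tissues were taken 60 min later and γ-counted as %ID/g (intestine as %ID/organ). Control and blocked groups were compared by two-tailed independent Student's t test, p ≤ 0.05.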
# Blood [2] = assay: Biodistribution in ICR mouse blood at 370 kBq, iv after 120 mins by gamma-counting analysis; format: ADME, organism-based; conditions: in vivo, 2 h
# Method in brief: (§2)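 Male ICR mice (n = 5 per group) got 370 kBq tracer in 0.1 mL saline by iv injection. They were decapitated at 2, 30, 60 or 120 min, and organs were weighed and γ-counted. %ID/g was found against diluted aliquots of the injected dose, decay-corrected, and given as mean ± SD.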
# [3] = Ratio of drug uptake from ICR mouse brain to blood after 60 mins; format: ADME, tissue-based; conditions: brain and blood
# Stomach [4] = assay: Biodistribution in ICR mouse stomach assessed per organ at 370 kBq, iv after 60 mins by gamma-counting analysis; format: ADME, organism-based; conditions: in vivo, 1 h
# Method in brief: (§3)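 Male ICR mice, n = 5 per time point, given the radiotracer in saline (370 kBq, 0.1 mL) by intravenous injection. Killed by decapitation at 2, 30, 60 or 120 min. Organs were excised, weighed and gamma-counted with decay correction. Uptake is expressed as % injected dose per gram of wet tissue against diluted standards of the injected material; stomach and intestine are expressed as % injected dose per organ. Mean ± SD.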
# Kidney [5] = assay: Biodistribution in ICR mouse kidney at 370 kBq, iv after 60 mins by gamma-counting analysis; format: ADME, organism-based; conditions: in vivo, 1 h; method in brief: as §2
# Spleen [6] = assay: Biodistribution in ICR mouse spleen at 370 kBq, iv after 60 mins by gamma-counting analysis; format: ADME, organism-based; conditions: in vivo, 1 h; method in brief: as §3
# Brain [7] = assay: Biodistribution in ICR mouse brain at 370 kBq, iv after 60 mins by gamma-counting analysis; format: ADME, organism-based; conditions: in vivo, 1 h; method in brief: as §2
# Blood [8] = assay: Biodistribution in ICR mouse blood at 370 kBq, iv after 60 mins by gamma-counting analysis; format: ADME, organism-based; conditions: in vivo, 1 h; method in brief: as §2
# Stomach [9] = assay: Biodistribution in ICR mouse stomach assessed per organ at 370 kBq, iv after 30 mins by gamma-counting analysis; format: ADME, organism-based; conditions: in vivo, 0.5 h; method in brief: as §3
# Brain [10] = assay: Biodistribution in ICR mouse brain at 370 kBq, iv after 30 mins by gamma-counting analysis; format: ADME, organism-based; conditions: in vivo, 0.5 h; method in brief: as §2
# Heart = assay: Biodistribution in ICR mouse heart at 370 kBq, iv after 30 mins by gamma-counting analysis; format: ADME, organism-based; conditions: in vivo, 0.5 h; method in brief: as §2
# Blood [11] = assay: Biodistribution in ICR mouse blood at 370 kBq, iv after 30 mins by gamma-counting analysis; format: ADME, organism-based; conditions: in vivo, 0.5 h; method in brief: as §2
# Kidney [12] = assay: Biodistribution in ICR mouse kidney at 370 kBq, iv after 2 mins by gamma-counting analysis; format: ADME, organism-based; conditions: in vivo; method in brief: as §2
# Spleen [13] = assay: Biodistribution in ICR mouse spleen at 370 kBq, iv after 2 mins by gamma-counting analysis; format: ADME, organism-based; conditions: in vivo; method in brief: as §3
# Liver [14] = assay: Biodistribution in ICR mouse liver at 370 kBq, iv after 2 mins by gamma-counting analysis; format: ADME, organism-based; conditions: in vivo; method in brief: as §2
# [15] = Stability of the compound in mouse plasma at 37 degC up to 4 hrs; format: ADME, cell-free
# Method in brief: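 The radiotracer (3.7 MBq in 100 μL water) was added to 1 mL of freshly prepared murine plasma and incubated at 37 °C for 4 h. Radiochemical purity was assayed by HPLC at 1, 2 and 4 h.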
# [16] = Chemical stability of the compound at room temperature up to 4 hrs; format: physicochemical
# Method in brief: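 Radiotracer (3.7 MBq in 100 μL water) was added to 1 mL of 80% ethanol or 0.9% NaCl and held at room temperature for 4 h. Radiochemical purity was checked by HPLC at 1, 2 and 4 h.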
# Liver [17] = assay: Metabolic stability in ICR mouse liver assessed as retention time at 18.5 MBq, iv by HPLC analysis; format: ADME, organism-based; conditions: in vivo
# Method in brief: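 Male ICR mice given radiotracer iv (18.5 MBq, 0.2 mL), killed at 30 min. Brain and liver were homogenized in ice-cold PBS (0.01 M, pH 7.4) and extracted with ice-cold MeCN. Supernatants were filtered, concentrated and analysed by radio-HPLC on a C18 column, acetonitrile/water with 0.1% TFA (45:55), 1 mL/min.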
# Thalamus = assay: Biodistribution in Sprague-Dawley rat thalamus at 23 MBq, iv after 60 mins by microPET imaging/CT study; format: ADME, organism-based; conditions: in vivo, 1 h
# Method in brief: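 Sprague-Dawley rats under isoflurane (1.5–2.5%) in oxygen received 23 MBq radiotracer (0.2 mL saline) via tail vein. Blocking animals were pre-injected with haloperidol (0.2 mL, 1 mg/kg) 5 min before the tracer. MicroPET emission was acquired for 30 min starting 60 min post-injection, followed by a 5 min CT scan; images were summed over 60–90 min.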
# [18] = Drug uptake in Sprague-Dawley rat paramedian lobule at 12.2 MBq, iv after 60 mins by autoradiography; format: ADME, organism-based; conditions: in vivo, 1 h
# Method in brief: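 [¹⁸F]-labelled tracer (0.2 mL, 12.2 MBq) given intravenously to conscious Sprague-Dawley rats (n = 3). Each rat was killed by cervical dislocation 60 min after injection. The brain was removed and frozen in liquid nitrogen, and 20 μm coronal sections were cut on a cryostat for ex vivo autoradiography of regional radioactivity.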
# Lung [19] = assay: Biodistribution in ICR mouse lung assessed as reduction in radiotracer uptake at 370 kBq, iv after 60 minutes by gamma-counting analysis in presence of SA4503 relative to control; format: ADME, organism-based; set-up: scale not given: the % may be the effect or the level left; conditions: in vivo, 1 h
# Method in brief: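 Male ICR mice got saline or SA4503 (0.1 mL; 2, 5, 10 or 2.2 μmol/kg) via tail vein 5 min before 370 kBq tracer (0.1 mL) iv. They were decapitated at 60 min and tissues γ-counted. Percent change was taken against saline controls, with two-tailed Student's t test, p ≤ 0.05.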
# Bone = assay: Biodistribution in ICR mouse bone at 370 kBq, iv after 60 mins by gamma-counting analysis in presence of haloperidol relative to control; format: ADME, organism-based, Bone element; conditions: in vivo, 1 h; method in brief: as §1
# Muscle tissue = assay: Biodistribution in ICR mouse muscle at 370 kBq, iv after 60 mins by gamma-counting analysis in presence of haloperidol relative to control; format: ADME, organism-based; conditions: in vivo, 1 h
# Method in brief: (§4)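 Male ICR mice, n = 5 per group, received saline (0.1 mL) or haloperidol (0.1 mL, 1.0 mg/kg) via tail vein 5 min before the radiotracer (370 kBq, 0.1 mL, iv). Killed by decapitation at 60 min. Tissues were excised, weighed and gamma-counted. Values are % ID/g (stomach as % ID/organ) and percent change versus saline controls, compared by two-tailed independent Student's t test, p ≤ 0.05.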
# Intestine = assay: Biodistribution in ICR mouse intestine assessed per organ at 370 kBq, iv after 60 mins by gamma-counting analysis in presence of haloperidol relative to control; format: ADME, organism-based; conditions: in vivo, 1 h; method in brief: as §1
# Kidney [20] = assay: Biodistribution in ICR mouse kidney at 370 kBq, iv after 60 mins by gamma-counting analysis in presence of haloperidol relative to control; format: ADME, organism-based; conditions: in vivo, 1 h; method in brief: as §1
# Lung [21] = assay: Biodistribution in ICR mouse lung at 370 kBq, iv after 60 mins by gamma-counting analysis in presence of haloperidol relative to control; format: ADME, organism-based; conditions: in vivo, 1 h; method in brief: as §4
# Brain [22] = assay: Biodistribution in ICR mouse brain at 370 kBq, iv after 60 mins by gamma-counting analysis in presence of haloperidol relative to control; format: ADME, organism-based; conditions: in vivo, 1 h; method in brief: as §1
# [23] = Ratio of drug uptake from ICR mouse brain to blood after 120 mins; format: ADME, tissue-based; conditions: brain and blood
SMILES,Drug uptake (Blood [1]) [%],Drug uptake (Blood [2]) [% ID/g],Kp at 1 h [3],Drug uptake (Stomach [4]) [%ID],Drug uptake (Kidney [5]) [% ID/g],Drug uptake (Spleen [6]) [% ID/g],Drug uptake (Brain [7]) [% ID/g],Drug uptake (Blood [8]) [% ID/g],Drug uptake (Stomach [9]) [%ID],Drug uptake (Brain [10]) [% ID/g],Drug uptake (Heart) [% ID/g],Drug uptake (Blood [11]) [% ID/g],Drug uptake (Kidney [12]) [% ID/g],Drug uptake (Spleen [13]) [% ID/g],Drug uptake (Liver [14]) [% ID/g],Drug uptake (Bone) [%],Drug uptake (Muscle tissue) [%],Drug uptake (Intestine) [%],Drug uptake (Kidney [20]) [%],Drug uptake (Lung [21]) [%],other results
[18F]CCOc1ccc(CN2CCC3(CC2)OCc2ccccc23)cc1,352,1.2,11.4,0.9,10.87,8.52,9.1,0.8,1.09,9.32,14.39,0.72,18.76,4.84,8.46,18,-20,-7,-47,-76,Stability [15]: Stable; Stability [16]: Stable; Retention_time (Liver [17]): 7.72 min; Drug uptake (Thalamus): Active; Drug uptake [18]: Active; Activity (Lung [19]): 71%; Drug uptake (Brain [22]): -58%; Kp at 2 h [23]: 7.5
[18F]CCOCCOCCOc1ccc(CN2CCC3(CC2)OCc2ccccc23)cc1,17,3.52,1.4,1.45,4.37,5.43,4.63,3.35,2,5.2,2.95,2.96,16.45,5.35,5.83,-26,17,30,11,6,Drug uptake (Brain [22]): -16%; Kp at 2 h [23]: 1.1
